{"source": "ChEMBL document CHEMBL3228037", "about": "“Syntheses and antiinflammatory actions of 4,5,6,7-tetrahydroindazole-5-carboxylic acids” (J Med Chem, 1979)", "key": {"Rattus norvegicus [1]": {"system": "Rattus norvegicus", "test": "Antiinflammatory activity in rat assessed as inhibition of carrageenan-induced paw edema at 25 mg/kg, po preincubated for 1 hr followed by carrageenan challenge relative to control", "type": "functional", "in_short": "(§1)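 Winter carrageenan edema screen in rats. Compound was given orally as a suspension in 0.5% CMC at 100 and/or 25 mg/kg. One hour later, 1% carrageenan solution was injected into the hind paw.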"}, "Rattus norvegicus [2]": {"system": "Rattus norvegicus", "test": "Antiinflammatory activity in rat assessed as inhibition of carrageenan-induced paw edema at 3 mg/kg, po preincubated for 1 hr followed by carrageenan challenge relative to control", "type": "functional", "in_short": "(§2)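 Winter carrageenan paw edema in rats. Oral dosing as a suspension in 0.5% CMC was followed 1 h later by 1% carrageenan injected into the hind paw. Several doses were tested, and ED50 was read from the dose-response curve.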"}, "Rattus norvegicus [3]": {"system": "Rattus norvegicus", "test": "Antiinflammatory activity in po dosed rat assessed as inhibition of carrageenan-induced paw edema preincubated for 1 hr followed by carrageenan challenge relative to control", "type": "functional", "in_short": "as §2"}, "Rattus norvegicus [4]": {"system": "Rattus norvegicus", "test": "Antiarthritic activity in po dosed rat assessed as reduction of adjuvant-induced foot volume administered as qd for 14 days starting on day 14 after adjuvant inoculation measured on day 28", "type": "functional", "in_short": "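Rats with established adjuvant arthritis (Newbould method) were dosed orally once daily for 14 days, starting on day 14 after adjuvant inoculation. Foot swelling was measured as volume. ED50 was estimated from the dose-response curve.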"}, "Mus musculus": {"system": "Mus musculus", "test": "Analgesic activity in po dosed mouse assessed as inhibition of acetic acid-induced writhing", "type": "functional", "in_short": "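Acetic acid writhing test after Koster, using 10 male mice per dose.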"}, "Rattus norvegicus [5]": {"system": "Rattus norvegicus", "test": "Ulcerogenic activity in po dosed rat assessed as induction of lesions in gastric mucosa measured after 24 hrs", "type": "toxicity, organism-based", "conditions": "in vivo", "in_short": "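Compounds were suspended in 0.2% carboxymethylcellulose and given orally to seven male rats per dose, at five or more doses; controls got vehicle alone. Rats were killed 24 h later, and gastric lesions (hemorrhage, erosion, ulcer) were counted blind. MUD, the dose giving two lesions, was calculated graphically.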"}, "Rattus norvegicus [6]": {"system": "Rattus norvegicus", "test": "Antiinflammatory activity in rat assessed as inhibition of carrageenan-induced paw edema at 50 mg/kg, po preincubated for 1 hr followed by carrageenan challenge relative to control", "type": "functional", "in_short": "as §2"}, "Rattus norvegicus [7]": {"system": "Rattus norvegicus", "test": "Antiinflammatory activity in rat assessed as inhibition of carrageenan-induced paw edema at 100 mg/kg, po preincubated for 1 hr followed by carrageenan challenge relative to control", "type": "functional", "in_short": "as §1"}, "Rattus norvegicus [8]": {"system": "Rattus norvegicus", "test": "Antiinflammatory activity in rat assessed as inhibition of carrageenan-induced paw edema at 10 mg/kg, po preincubated for 1 hr followed by carrageenan challenge relative to control", "type": "functional", "in_short": "as §2"}, "Rattus norvegicus [9]": {"system": "Rattus norvegicus", "test": "Antiinflammatory activity in rat assessed as inhibition of carrageenan-induced paw edema at 2.5 mg/kg, po preincubated for 1 hr followed by carrageenan challenge relative to control", "type": "functional", "in_short": "as §2"}}}
{"smiles": "O=C(O)C1CCc2c(cnn2-c2cccc(C(F)(F)F)c2)C1", "note": "(centres undefined)", "values": [{"measurement": "inhibition in vivo at 25 mg/kg", "setting": "Rattus norvegicus [1]", "value": 35.6, "unit": "%"}]}
{"smiles": "Cc1ccccc1-n1ncc2c1CCC(C(=O)O)C2", "note": "(centres undefined)", "values": [{"measurement": "inhibition in vivo at 25 mg/kg", "setting": "Rattus norvegicus [1]", "value": 0, "unit": "%"}]}
{"smiles": "COc1ccc2c(c1)c(CC(=O)O)c(C)n2C(=O)c1ccc(Cl)cc1", "note": "[INDOMETHACIN]", "values": [{"measurement": "inhibition in vivo at 3 mg/kg", "setting": "Rattus norvegicus [2]", "value": 35.5, "unit": "%"}, {"measurement": "ED50", "setting": "Rattus norvegicus [3]", "value": 3.8, "unit": "mg/kg"}, {"measurement": "ED50", "setting": "Rattus norvegicus [4]", "value": 0.3, "unit": "mg/kg"}, {"measurement": "ED50", "setting": "Mus musculus", "value": 6.3, "unit": "mg/kg"}, {"measurement": "MUD", "setting": "Rattus norvegicus [5]", "value": 5.6, "unit": "mg/kg"}]}
{"smiles": "O=C(O)C1CCc2nn(-c3cccc4ccccc34)cc2C1", "note": "(centres undefined)", "values": [{"measurement": "inhibition in vivo at 25 mg/kg", "setting": "Rattus norvegicus [1]", "value": 0, "unit": "%"}]}
{"smiles": "O=C(O)C1CCc2c(cnn2-c2cccc(F)c2)C1", "note": "(centres undefined)", "values": [{"measurement": "inhibition in vivo at 25 mg/kg", "setting": "Rattus norvegicus [1]", "value": 38.2, "unit": "%"}]}
{"smiles": "Cc1ccc(-n2ncc3c2CCC(C(=O)O)C3)cc1", "note": "(centres undefined)", "values": [{"measurement": "inhibition in vivo at 25 mg/kg", "setting": "Rattus norvegicus [1]", "value": 38.7, "unit": "%"}]}
{"smiles": "O=C(O)C1CCc2c(cnn2Cc2ccccc2)C1", "note": "(centres undefined)", "values": [{"measurement": "inhibition in vivo at 25 mg/kg", "setting": "Rattus norvegicus [1]", "value": 15.9, "unit": "%"}]}
{"smiles": "CCCCC1C(=O)N(c2ccccc2)N(c2ccccc2)C1=O", "note": "[PHENYLBUTAZONE]", "values": [{"measurement": "inhibition in vivo at 50 mg/kg", "setting": "Rattus norvegicus [6]", "value": 43.4, "unit": "%"}, {"measurement": "ED50", "setting": "Rattus norvegicus [3]", "value": 78, "unit": "mg/kg"}, {"measurement": "ED50", "setting": "Rattus norvegicus [4]", "value": 12, "unit": "mg/kg"}, {"measurement": "ED50", "setting": "Mus musculus", "value": 810, "unit": "mg/kg"}, {"measurement": "MUD", "setting": "Rattus norvegicus [5]", "value": 90, "unit": "mg/kg"}]}
{"smiles": "O=C(O)C1CCc2nn(-c3ccccn3)cc2C1", "note": "(centres undefined)", "values": [{"measurement": "inhibition in vivo at 100 mg/kg", "setting": "Rattus norvegicus [7]", "value": 11.5, "unit": "%"}]}
{"smiles": "O=C(O)C1CCc2c(cnn2-c2cccc3ccccc23)C1", "note": "(centres undefined)", "values": [{"measurement": "inhibition in vivo at 25 mg/kg", "setting": "Rattus norvegicus [1]", "value": 13.1, "unit": "%"}]}
{"smiles": "O=C(O)C1CCc2nn(-c3ccccc3)cc2C1", "note": "(centres undefined)", "values": [{"measurement": "inhibition in vivo at 100 mg/kg", "setting": "Rattus norvegicus [7]", "value": 36.4, "unit": "%"}]}
{"smiles": "COc1ccc(-n2cc3c(n2)CCC(C(=O)O)C3)cc1", "note": "(centres undefined)", "values": [{"measurement": "inhibition in vivo at 100 mg/kg", "setting": "Rattus norvegicus [7]", "value": 6, "unit": "%"}]}
{"smiles": "O=C(O)C1CCc2c(cnn2-c2ccccn2)C1", "note": "(centres undefined)", "values": [{"measurement": "inhibition in vivo at 25 mg/kg", "setting": "Rattus norvegicus [1]", "value": 57.9, "unit": "%"}]}
{"smiles": "O=C(O)C1CCc2c(cnn2-c2ccncc2)C1", "note": "(centres undefined)", "values": [{"measurement": "inhibition in vivo at 25 mg/kg", "setting": "Rattus norvegicus [1]", "value": 13.4, "unit": "%"}]}
{"smiles": "O=C(O)C1CCc2c(cnn2-c2ccc(O)cc2)C1", "note": "(centres undefined)", "values": [{"measurement": "inhibition in vivo at 100 mg/kg", "setting": "Rattus norvegicus [7]", "value": 14.7, "unit": "%"}]}
{"smiles": "O=C(O)C1CCc2c(cnn2-c2ccccc2)C1", "note": "(centres undefined)", "values": [{"measurement": "inhibition in vivo at 10 mg/kg", "setting": "Rattus norvegicus [8]", "value": 72.6, "unit": "%"}, {"measurement": "inhibition in vivo at 2.5 mg/kg", "setting": "Rattus norvegicus [9]", "value": 40.6, "unit": "%"}, {"measurement": "ED50", "setting": "Rattus norvegicus [3]", "value": 3.5, "unit": "mg/kg"}, {"measurement": "ED50", "setting": "Rattus norvegicus [4]", "value": 1.5, "unit": "mg/kg"}, {"measurement": "ED50", "setting": "Mus musculus", "value": 4.7, "unit": "mg/kg"}, {"measurement": "MUD", "setting": "Rattus norvegicus [5]", "value": 20, "unit": "mg/kg"}]}
{"smiles": "O=C(O)C1CCc2c(cnn2-c2ccc(Cl)cc2)C1", "note": "(centres undefined)", "values": [{"measurement": "inhibition in vivo at 10 mg/kg", "setting": "Rattus norvegicus [8]", "value": 39.4, "unit": "%"}, {"measurement": "inhibition in vivo at 25 mg/kg", "setting": "Rattus norvegicus [1]", "value": 39.4, "unit": "%"}, {"measurement": "ED50", "setting": "Rattus norvegicus [3]", "value": 17, "unit": "mg/kg"}, {"measurement": "ED50", "setting": "Rattus norvegicus [4]", "value": 6.4, "unit": "mg/kg"}, {"measurement": "ED50", "setting": "Mus musculus", "value": 7, "unit": "mg/kg"}, {"measurement": "MUD", "setting": "Rattus norvegicus [5]", "value": 70, "unit": "mg/kg"}]}
{"smiles": "Cc1ccc(-n2cc3c(n2)CCC(C(=O)O)C3)cc1", "note": "(centres undefined)", "values": [{"measurement": "inhibition in vivo at 100 mg/kg", "setting": "Rattus norvegicus [7]", "value": 10.8, "unit": "%"}]}
{"smiles": "O=C(O)c1nn(-c2ccccc2)c2c1CC(C(=O)O)CC2", "note": "(centres undefined)", "values": [{"measurement": "inhibition in vivo at 100 mg/kg", "setting": "Rattus norvegicus [7]", "value": 0, "unit": "%"}]}
{"smiles": "O=C(O)c1nn(-c2cccc(C(F)(F)F)c2)c2c1CC(C(=O)O)CC2", "note": "(centres undefined)", "values": [{"measurement": "inhibition in vivo at 100 mg/kg", "setting": "Rattus norvegicus [7]", "value": 0, "unit": "%"}]}
{"smiles": "O=C(O)C1CCc2nn(-c3cccc(C(F)(F)F)c3)cc2C1", "note": "(centres undefined)", "values": [{"measurement": "inhibition in vivo at 100 mg/kg", "setting": "Rattus norvegicus [7]", "value": 14.8, "unit": "%"}]}
{"smiles": "O=C(O)C1CCc2nn(-c3ccc(Cl)cc3)cc2C1", "note": "(centres undefined)", "values": [{"measurement": "inhibition in vivo at 100 mg/kg", "setting": "Rattus norvegicus [7]", "value": 17.9, "unit": "%"}]}
{"smiles": "O=C(O)c1nn(-c2ccc(Cl)cc2)c2c1CC(C(=O)O)CC2", "note": "(centres undefined)", "values": [{"measurement": "inhibition in vivo at 100 mg/kg", "setting": "Rattus norvegicus [7]", "value": 0, "unit": "%"}]}
{"smiles": "O=C(O)C1CCc2nn(Cc3ccccc3)cc2C1", "note": "(centres undefined)", "values": [{"measurement": "inhibition in vivo at 100 mg/kg", "setting": "Rattus norvegicus [7]", "value": 3.7, "unit": "%"}]}
{"smiles": "O=C(O)c1ccccc1Nc1cccc(C(F)(F)F)c1", "note": "[FLUFENAMIC ACID]", "values": [{"measurement": "ED50", "setting": "Rattus norvegicus [3]", "value": 20, "unit": "mg/kg"}, {"measurement": "ED50", "setting": "Rattus norvegicus [4]", "value": 5.1, "unit": "mg/kg"}, {"measurement": "ED50", "setting": "Mus musculus", "value": 160, "unit": "mg/kg"}, {"measurement": "MUD", "setting": "Rattus norvegicus [5]", "value": 50, "unit": "mg/kg"}]}
{"smiles": "COc1ccc(-n2ncc3c2CCC(C(=O)O)C3)cc1", "note": "(centres undefined)", "values": [{"measurement": "inhibition in vivo at 25 mg/kg", "setting": "Rattus norvegicus [1]", "value": 9.8, "unit": "%"}]}
{"smiles": "Cc1ccccc1-n1cc2c(n1)CCC(C(=O)O)C2", "note": "(centres undefined)", "values": [{"measurement": "inhibition in vivo at 100 mg/kg", "setting": "Rattus norvegicus [7]", "value": 38, "unit": "%"}]}
{"smiles": "Cc1ccc(-n2nc(C(=O)O)c3c2CCC(C(=O)O)C3)cc1", "note": "(centres undefined)", "values": [{"measurement": "inhibition in vivo at 100 mg/kg", "setting": "Rattus norvegicus [7]", "value": 0, "unit": "%"}]}
